Results on nine compounds are retold here after ChEMBL document CHEMBL1123093, “Synthesis and biological activity of 6-substituted mitosene analogues of the mitomycins” (J Med Chem, 1985).

Data set [1] deals with Escherichia coli. Kind of data set: Phage induction (ILB) in Escherichia coli: ratio was reported at a dose of 0.8 ug/mL.
Data set [2] is described as follows: Partition coefficient between octanol and phosphate buffer (pH 7.4) was observed for the compound. In kind it is physicochemical. A digest of the protocol:
(§1)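 Partition coefficient measured as distribution between 1-octanol and pH 7.4 phosphate buffer, following the Hansch method.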

For data set [3], the system named is Escherichia coli. In words: Phage induction (ILB) in Escherichia coli: ratio was reported at a dose of 3.1 ug/mL.
The species named for data set [4] is Mus musculus. Kind of data set: Antitumor activity in P388 mouse leukemia and maximum % T/C value was determined at optimal dose (OD). It counts as functional. An outline of the steps: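 P388 ascites leukemia: 10⁶ ascites cells implanted in female CDF₁ mice. Each dose level was given on day 1 only, to six mice per dose. Ten control mice received saline. Median survival time (MST) was recorded, and % T/C > 125 was taken as active.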

In data set [5] the test system is Escherichia coli. In words: Induction of phage in Escherichia coli(ILB) expressed as Ratio of plaques in treated bacterial cultures to those in control at a dose of 3.1 ug/mL. In kind it is functional. An outline of the steps:
(§2)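 Phage induction (ILB) in Escherichia coli: latent phage was activated in bacterial cultures exposed to compound at the stated concentration. Plaques (clear areas) were counted, and the value reported is plaques in treated culture divided by plaques in the untreated control.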

A short description of data set [6]: Partition coefficient between octanol and phosphate buffer (pH 7.4) was observed for the compound at pH 7.4. In kind it is physicochemical. An outline of the steps: as §1
Data set [7] relates to Escherichia coli. Kind of data set: Induction of phage in Escherichia coli(ILB) expressed as Ratio of plaques in treated bacterial cultures to those in control at a dose of 0.8 ug/mL. In kind it is functional. An outline of the steps:
as §2

Data set [8] has as its system Mus musculus. In words: Antitumor activity against P388 mouse leukemia as maximum and median survival time as % T/C was reported at a dose of 12.8 mg/Kg per injection. In kind it is functional. A digest of the protocol:
(§3)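 P388 ascites, 10⁶ cells implanted in female CDF₁ mice. Six mice per dose; single treatment on day 1 only. Ten controls received saline. Survival recorded as median survival time; % T/C = treated vs control MST, with % T/C > 125 taken as active.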

In data set [9] the test system is Mus musculus. In words: Antitumor activity against P388 mouse leukemia as maximum and average change in body weight was reported at a dose of 25.6 mg/kg per injection. In kind it is functional.
In data set [10] the test system is Mus musculus. In words: Antitumor activity against P388 mouse leukemia as maximum and average change in body weight was reported at a dose of 3.2 mg/kg per injection. In kind it is functional.
Data set [11] has as its system Mus musculus. Kind of data set: Antitumor activity against P388 mouse leukemia as maximum and median survival time as % T/C was reported at a dose of 6.4 mg/Kg per injection. In kind it is functional. A digest of the protocol: as §3
The test system of data set [12] is Mus musculus. Kind of data set: Antitumor activity against P388 mouse leukemia as maximum and average change in body weight was reported at a dose of 6.4 mg/kg per injection. It counts as functional.
In data set [13] the test system is Mus musculus. Kind of data set: Antitumor activity against P388 mouse leukemia as maximum and average change in body weight was reported at a dose of 12.8 mg/kg per injection. It counts as functional.
Data set [14] concerns Mus musculus. Kind of data set: Antitumor activity against P388 mouse leukemia as maximum and median survival time as % T/C was reported at a dose of 3.2 mg/Kg per injection. In kind it is functional. A digest of the protocol: as §3
Data set [15] concerns Mus musculus. Kind of data set: Antitumor activity against P388 mouse leukemia as maximum and average change in body weight was reported at a dose of 0.8 mg/kg per injection. It counts as functional.
The subject of data set [16] is Mus musculus. Kind of data set: Antitumor activity against P388 mouse leukemia as maximum and average change in body weight was reported at a dose of 1.6 mg/kg per injection. It counts as functional.
For data set [17], the system named is Mus musculus. In words: Antitumor activity against P388 mouse leukemia as maximum and median survival time as % T/C was reported at a dose of 1.6 mg/Kg per injection. In kind it is functional. A digest of the protocol:
as §3

Data set [18] concerns Mus musculus. In words: Antitumor activity against P388 mouse leukemia as maximum and median survival time as % T/C was reported at a dose of 0.8 mg/Kg per injection. It counts as functional. An outline of the steps: as §3
The test system of data set [19] is Mus musculus. In words: Antitumor activity against P388 mouse leukemia as maximum and median survival time as % T/C was reported at a dose of 0.2 mg/Kg per injection. It counts as functional. An outline of the steps:
as §3

Data set [20] deals with Mus musculus. Kind of data set: Antitumor activity against P388 mouse leukemia as maximum and average change in body weight was reported at a dose of 0.4 mg/Kg per injection. In kind it is functional.
Data set [21] has as its system Mus musculus. Kind of data set: Antitumor activity against P388 mouse leukemia as maximum and average change in body weight was reported at a dose of 4.8 mg/kg per injection. In kind it is functional.
Data set [22] concerns Mus musculus. In words: Antitumor activity against P388 mouse leukemia as maximum and average change in body weight was reported at a dose of 0.2 mg/kg per injection. In kind it is functional.
The test system of data set [23] is Mus musculus. Kind of data set: Antitumor activity against P388 mouse leukemia as maximum and median survival time as % T/C was reported at a dose of 0.4 mg/Kg per injection. It counts as functional. A digest of the protocol: as §3
The subject of data set [24] is Mus musculus. In words: Antitumor activity against P388 mouse leukemia as maximum and median survival time as % T/C was reported at a dose of 4.8 mg/Kg per injection. It counts as functional. A digest of the protocol:
as §3

Each structure is given as a SMILES string.

On to `CNC(=O)OCc1c2c(n3c1C(OC(C)=O)CC3)C(=O)C(Cl)=C(OC)C2=O` (centres undefined), for which the ILB in [1] amounted to 12.1; in data set [3], 27. The logD in [2] came to 2.08.

With `COC1=CC(=O)c2c(c(COC(N)=O)c3n2CCC3OC(C)=O)C1=O` (centres undefined), in data set [4], the T/C came to 111%. For the same compound, the ILB is given as 11.9 in data set [1] and 18.6 in [3]. The same compound came in with a pH-dependent lipophilicity (logD) in data set [2] of 0.72.

With `CNC(=O)OCc1c2c(n3c1C(OC(C)=O)CC3)C(=O)C(Br)=C(N)C2=O` (centres undefined), the ILB is given as 1.1 in data set [5] and 1.2 in [7]. In data set [6], the logD was determined as 1.15.

Consider `CNC(=O)OCc1c2c(n3c1C(OC(C)=O)CC3)C(=O)C(C)=C(OC)C2=O` (centres undefined), for which the T/C is reported as 145% in [8], 180% in [4], 135% in [11] and 120% in [14]. The ILB came out at 16.6 in [1] and 34.1 in data set [3]. Besides, the Average weight change is -0.2 g in [9], 1 g in [10], 1.2 g in data set [12] and 0 g in data set [13]. In addition, the logD in data set [2] amounted to 2.39.

For `COC1=C(C)C(=O)c2c(c(COC(N)=O)c3n2CCC3OC(C)=O)C1=O` (centres undefined), the T/C in data set [4] stood at 165%; in data set [17], 124%; in data set [18], 114%; in [14], 133%. The ILB in [1] was 13.2; in [3], 24.5. Further, the logD in [2] was 1.54. Further, the Average weight change in data set [10] came out at 0.3 g; in [15], 1 g; in data set [16], 0.6 g; in data set [12], 0.1 g.

On to `CNC(=O)OCc1c2c(n3c1C(OC(C)=O)CC3)C(=O)C=C(N1CCCC1)C2=O` (centres undefined), for which the ILB in [1] and in [3] was 1 each time. The logD in [2] worked out at 1.4.

In the case of `CNC(=O)OCc1c2c(n3c1C(OC(C)=O)CC3)C(=O)C=C(OC)C2=O` (centres undefined), in data set [4], the T/C came out at 106%. The ILB is on record as 6 in data set [1] and 10.1 in data set [3]. This compound also had a logD in [2] of 1.19.

For the compound `CNC(=O)OCc1c2c(n3c1C(OC(C)=O)CC3)C(=O)C(Br)=C(OC)C2=O` (centres undefined), in data set [4], the T/C worked out at 100%. The results for the ILB in [1] and in data set [3] were 7.1 and 12.4, respectively.

Consider `CO[C@@]12[C@H](COC(N)=O)C3=C(C(=O)C(C)=C(N)C3=O)N1C[C@@H]1N[C@@H]12` [MITOMYCIN], for which the T/C turned out to be 120% in data set [19]; 130% in data set [23]; 150% in [17]; 135% in data set [18]; 205% in data set [24]; 195% in data set [14]. The Average weight change is 0.3 g in data set [20]; -2.2 g in data set [21]; -0.7 g in [10]; 0.5 g in data set [15]; 0.8 g in data set [22]; -0.2 g in [16].
